# NALP3 yeast inh – NALP3 inhibition in yeast; inhibition, % at 10 µM; 330,000 tested, 0.39% active; Yeast reconstituted NLRP3/ASC/caspase-1, beta-gal luminescence, 24 h;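 active = inhibition of 50% or more; inactive = inhibition below 50%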;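 also: plate controls were induced DMSO wells for no effect and uninduced yeast grown without galactose for full effect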
# NALP1 yeast inh – inhibitors of NALP1 inflammasome in yeast | inhibition, % at 10 µM | 280,000 tested, 0.61% active | S. cerevisiae NALP1/ASC/caspase-1 growth, X-gal OD620, 72 h | AID 2071; in the data active = inhibition mostly above about 24%, no sharp cut-off; inactive = mostly below about 32%
# T cruzi inh – T. cruzi replication inhibition; T. cruzi beta-gal in NIH3T3, luminescence, 90 h; inhibition, % (test concentration not listed); 300,000 tested, 1.4% active;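 active = mean inhibition across valid replicates above about 55%, limit read from the data; inconclusive = mean below that limit but half or more replicates reach it; inactive = mean below it, under half of replicates reach it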;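 also: signal also drops with host cell toxicity which is not excluded here; 0% = plate median of DMSO wells and 100% = zero luminescence signal; higher percent means less beta-gal luminescence so fewer parasites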
#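 Assay system: NIH/3T3 fibroblasts plus reporter T. cruzi. Amount: NIH/3T3 cells, 5,000 per well. Buffer or medium: DMEM, 2% fetal bovine serum. Doses: compound pinned at 50 nL/well, DMSO. Schedule: ≥90 h infection period, 3 h prior cell attachment. Signal: luminescent β-galactosidase signal after 60 min lysis. Read-out: parasite load inhibition, %.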
# Calb FLC – C. albicans growth modulation with fluconazole; C. albicans CaCi-2 + fluconazole, Alamar Blue growth, 48 h; growth inhibition, % (test concentration not listed); 300,000 tested, 0.57% active; AID 1979;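 active = growth inhibition above about 58% in most replicates, limit read from the data, passing the limit was not always enough; inconclusive = exactly half the replicates above a set limit; inactive = most replicates below a set limit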;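 also: all wells also contain fluconazole at 8 µg/ml as a sub-toxic cotreatment; 0% = median of DMSO wells and 100% = median of geldanamycin control wells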
# PolyA inh – inhibitors of polyadenylation in S. cerevisiae | AID 1875 | S. cerevisiae SKY197-pL101 polyadenylation reporter, beta-gal luminescence; efflux-impaired pdr1/pdr3 knockout yeast; score 100 = 6 SD above DMSO | activity score, % at 12 µM | 300,000 tested, 0.02% active;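 active = lowest replicate activity score at least 50, where 100 means six control SD above control mean; inconclusive = lowest score under 50 but half or more replicates reach 50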;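 also: yeast exposed to compound for 9 h at 30 °C; higher score means more reporter readthrough which indicates perturbed polyadenylation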
# L major viab – inhibitors of Leishmania major promastigote growth; Leishmania major promastigotes, resazurin fluorescence viability; 200,000 tested, 9% active; inhibition, % at 10 µM; in the data active = inhibition above about 50%;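 also: promastigotes grown with compound for 44 hours at 28 °C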
# The depositor's hits bear a star; ? = inconclusive; . = no result given. This excerpt belongs to a sample that is enriched for hits.
SMILES,NALP3 yeast inh,NALP1 yeast inh,T cruzi inh,Calb FLC,PolyA inh,L major viab
CC1CCCN(C(=O)c2ccc3ncsc3c2)C1 (configuration not stated),4,.,.,.,.,.
Cc1onc(-c2c(F)cccc2Cl)c1C(=O)OCC(=O)c1c(N)n(C)c(=O)n(C)c1=O,3,-12,13,3,-4,76*
COc1ccc(OC)c(NC(=O)c2ccccc2N(Cc2ccccc2)S(C)(=O)=O)c1,18,-8,21,28,-18,80*
CC(=O)N1CCc2cc(S(=O)(=O)NC(Cc3ccccc3)C(=O)Nc3cc(C)ccn3)ccc21 (configuration not stated),5,38*,-9,8,-6,8
O=C(NCCCN1CCOCC1)c1cc2c(s1)CSC2,1,11,8,?,4,80*
CCOC(=O)c1c(NC(=O)CSc2nnc3c(n2)[nH]c2ccc(F)cc23)sc(C(C)=O)c1C,8,-6,.,.,.,1
Cc1ncc([N+](=O)[O-])n1Cc1ccccc1F,3,1,-30,-16,2,50
CC1CCN(c2ncnc3c2cnn3Cc2ccc(Cl)cc2)CC1,37,1,.,.,.,-2
Cc1[nH]n(-c2ccccc2)c(=O)c1C(=O)c1ccccc1,6,.,-10,.,17,.
Cc1ccc(-n2c(C)cc(C(=O)CSc3n[nH]c(N)n3)c2C)cc1,0,-5,5,32,12,95*
COc1ccc(-n2nc([N+](=O)[O-])c(=NCCc3ccc(C)cc3)n2O)cc1,30,11,50,11,-13,80*
O=C1CC(/C=C/c2ccccc2)(C(=O)NC2CCCC2)N1c1ccc(S(=O)(=O)N2CCCC2)cc1 (configuration not stated),12,28,13,-11,-4,39
COc1n[nH]c(C(=O)Nc2cc(F)ccc2C)c1[N+](=O)[O-],28,33,-4,?,-9,17
CCOc1ccc2nc3sc(C(=O)N4CCOCC4)c(N)c3cc2c1,5,-10,9,8,-10,93*
c1cncc(Cc2cc3ccccc3[nH]2)c1,11,11,-6,-1,1,50*
Cc1nc2ccccc2c(=O)n1NC(=O)C1CC1C (configuration not stated),15,20,-16,-1,5,-5
CCn1c(NC(=O)c2ccccc2)nc2ccccc21,36,20,-17,30,-10,.
CCOc1nc2cnccc2n(CC(=O)Nc2cccc(C)c2)c1=O,7,-6,-9,-9,-9,.
Cc1cc(NC(=O)CCC(=O)N(Cc2cccnc2)C(C(=O)NC(C)(C)C)c2ccccc2Cl)no1 (configuration not stated),3,17,6,-1,-1,.
Cc1ccc(S(=O)(=O)N2CCN(c3cccc(C)c3)CC2)cc1,20,7,5,-8,-23,.
N#C/C(=C/c1cn(-c2ccccc2)nc1-c1cccc(OCc2ccccc2)c1)C(=O)NCCCn1ccnc1,14,0,60*,1,-13,100*
OCC(CO)(CO)N=Cc1c(O)ccc2ccccc12,3,-2,-7,32,22,97*
O=C(CN1CCOCC1)N/N=C/c1cccc2ccccc12,9,18,-2,-4,?,.
CCN1/C(=C\c2ccc3cc(C)ccc3[n+]2CC)Sc2cc(C)c(C)cc21,.,-13,64*,104*,-83,100*
CCOC(=O)c1ccc(NC(=S)NCCc2ccc(OC)c(OC)c2)cc1,10,8,4,-4,-4,.
SMILES,NALP3 yeast inh,NALP1 yeast inh,T cruzi inh,Calb FLC,PolyA inh,L major viab
CCCc1[nH]nc2c1C(c1ccc(O)c(OC)c1)C(C#N)=C(N)O2 (configuration not stated),-11,-5,3,2,14,80*
C=CCNC(=O)c1onc(CSc2ccc(F)cc2)c1C(=O)NCCOC,22,9,-2,-12,-1,2
Cc1ccc(S(=O)(=O)NC2c3cccc4cccc(c34)C2Sc2ncccn2)cc1 (configuration not stated),-1,26,38,3,-6,14
CC(C)(C)OC(=O)NCCc1nnc(SCC(=O)Nc2cccc(Cl)c2)o1,6,-6,-7,16,1,-4
COC(=O)c1ccc(NC(=O)CSc2nnc(C(C)NC(=O)c3ccccc3Cl)n2C)cc1 (configuration not stated),7,21,-4,2,-5,-4
COc1ccc(-n2nc([N+](=O)[O-])c(=NC3CCN(Cc4ccccc4)CC3)n2O)cc1,20,18,51,27,-13,46
COc1ccc(CN(C(=O)c2cc3ccccc3oc2=O)C2CCS(=O)(=O)C2)cc1OC (configuration not stated),-10,3,-15,-14,14,.
C=CCOc1ccccc1CNCc1cccnc1,-3,2,-8,-16,-4,87*
COC(=O)c1[nH]c2cc(C)ccc2c1NC(=O)CN1CCc2cc(OC)c(OC)cc2C1,10,37,18,100*,0,11
COc1ccc(/C=C/C(=O)Nc2cccc(C(C)=O)c2)cc1,17,34,-8,0,-16,85*
Cc1ccc(-n2c(=O)c3sccc3n(CC(=O)NC3CCCCC3)c2=O)cc1,23,1,1,-5,8,12
CCOC(=O)c1c(C)n(C)c2ccc(O)c(CN3CCN(C)CC3)c12,8,-1,3,40,-4,-3
COc1cc(S(=O)(=O)N(Cc2ccccc2)CC2CCCO2)ccc1-n1cnnn1 (configuration not stated),9,-3,12,-11,19,7
COc1cc(OC)cc(C(=O)N[C@H](C(=O)NC23CC4CC(CC(C4)C2)C3)C(C)C)c1,12,4,23,-59,0,64*
Cc1ccccc1C(OCC(O)CN1CCC(C(N)=O)CC1)c1ccccc1 (configuration not stated),11,25,-10,2,8,.
O=C(Nc1cc(Cl)ccc1N1CCOCC1)c1ccc(N2CCCCC2)c([N+](=O)[O-])c1,1,.,22,2,5,.
Nc1ccc2nc[nH]c2c1,12,-2,0,9,13,-3
O=C(CCCN1C(=O)/C(=C/c2cccc(Br)c2)SC1=S)Nc1cccnc1,18,-4,26,50,-7,40

# High-throughput results: PubChem BioAssay, several laboratories
